The text below walks through data of ChEMBL document CHEMBL4177657, “Structure-activity relationships of 2-substituted phenyl-N-phenyl-2-oxoacetohydrazonoyl cyanides as novel antagonists of exchange proteins directly activated by cAMP (EPACs)” (Bioorg Med Chem Lett, 2017).

Assay [1] has as its target T1, Rap guanine nucleotide exchange factor 3 (Homo sapiens) (UniProt O95398).
T1 sequence (whole entry): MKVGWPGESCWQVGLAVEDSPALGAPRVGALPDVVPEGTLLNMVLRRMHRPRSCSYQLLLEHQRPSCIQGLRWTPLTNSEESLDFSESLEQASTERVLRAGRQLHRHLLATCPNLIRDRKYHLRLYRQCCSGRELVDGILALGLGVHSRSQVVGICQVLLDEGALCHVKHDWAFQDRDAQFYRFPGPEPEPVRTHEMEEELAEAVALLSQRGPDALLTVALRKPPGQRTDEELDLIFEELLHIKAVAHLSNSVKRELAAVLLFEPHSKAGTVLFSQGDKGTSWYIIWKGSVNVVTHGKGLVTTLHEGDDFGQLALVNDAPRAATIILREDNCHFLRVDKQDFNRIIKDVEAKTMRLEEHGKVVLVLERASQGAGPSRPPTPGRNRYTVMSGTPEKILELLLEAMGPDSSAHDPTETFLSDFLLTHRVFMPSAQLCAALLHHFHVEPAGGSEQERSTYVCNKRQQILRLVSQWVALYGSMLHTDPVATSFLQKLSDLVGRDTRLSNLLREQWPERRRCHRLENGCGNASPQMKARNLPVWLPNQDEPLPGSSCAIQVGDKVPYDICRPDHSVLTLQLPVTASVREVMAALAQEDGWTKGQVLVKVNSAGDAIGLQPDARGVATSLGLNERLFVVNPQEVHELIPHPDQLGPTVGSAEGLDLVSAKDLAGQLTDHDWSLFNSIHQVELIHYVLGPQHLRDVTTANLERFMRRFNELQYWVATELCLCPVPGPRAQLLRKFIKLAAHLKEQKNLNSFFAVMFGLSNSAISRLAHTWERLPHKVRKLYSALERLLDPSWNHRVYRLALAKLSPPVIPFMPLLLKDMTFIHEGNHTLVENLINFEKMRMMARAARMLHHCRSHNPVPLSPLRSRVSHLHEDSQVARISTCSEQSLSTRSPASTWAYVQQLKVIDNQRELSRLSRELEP
Description: (§1) Antagonist activity at recombinant full length EPAC1 (unknown origin) assessed as inhibition of cAMP-mediated Rap1b-BODIPY GDP nucleotide exchange activity. Summed up:
(§2)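 Guanine nucleotide exchange on Rap1b loaded with BODIPY-GDP (Rap1b-bGDP), catalysed by EPAC1 in the presence of 20 μM cAMP. Inhibitor is tested over a dose range. GEF activity is expressed as a normalized reaction rate constant, and IC50 is taken from the dose-response curves. Values are mean ± SE, n = 3.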

In assay [2] the target is T2, Rap guanine nucleotide exchange factor 3 (Homo sapiens, UniProt O95398).
T2 sequence (O95398 whole entry): T1 sequence (whole entry)
The description is as §1. Summed up:
as §2

In assay [3] the target is Rap guanine nucleotide exchange factor 4 (Homo sapiens, UniProt Q8WZA2). The experiment in a line: Antagonist activity at recombinant full length EPAC2 (unknown origin) assessed as inhibition of cAMP-mediated Rap1b-BODIPY GDP nucleotide exchange activity. Summed up: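 Guanine nucleotide exchange on Rap1b loaded with bGDP, catalysed by EPAC2 in the presence of 20 μM cAMP and run across a compound dose range. Relative GEF activity is expressed as the normalized reaction rate constant.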

`CC(C)(C)c1cc(C(=O)/C(C#N)=N/Nc2cccc(Cl)c2)no1`: the inhibition result in assay [1] and in assay [3] was “Dose-dependent effect” each time. Also, the IC50 in assay [2] was in the range of 9.1 to 10.8 µM; in assay [3] it was 4.4 to 8.9 µM.
Regarding `C[C@@H]1CCc2c(cc(Br)c(F)c2Br)N1C=O`, the results for the IC50 in assay [2] and in assay [3] were 5.5 µM and 17 µM, respectively.
